Data published in paper PMC6262783 (International Journal for Parasitology: Drugs and Drug …, 2018).
Entries after “also recorded” stand apart in the source; their conditions may differ.

How the values were obtained:
[1] = test system: human foreskin fibroblasts (HFF); test: Mammalian cell cytotoxicity screen; format: cell-based; conditions: Fibroblast, 24 h, read-out: HFF IC50
How it was run: (§1)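 HFF and U-20S were kept in DMEM with 10% heat-inactivated bovine serum, 2 mM L-glutamine, penicillin/streptomycin, 10% Medium 199 and gentamicin, at 36.5 °C with 5% CO2. Confluent cells (~20,000/well plated) were treated with 0–100 µM test compound for 24 h in duplicate. Alamar Blue (0.5 mM resazurin, 4 h, 37 °C) was read at ex 530/25, em 590/25; untreated cells defined 100% viability.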

[2] = Metabolic stability in human liver microsomes; format: in vitro ADME
How it was run: (§2)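 Test compound (1 µM) was incubated with human or mouse liver microsomes (0.4 mg/mL protein) at 37 °C. Reactions were started with an NADPH-regenerating system and quenched at 2, 30 and 60 min. Remaining compound was quantified by LCMS to derive half-life, in vitro intrinsic clearance and predicted hepatic extraction ratio.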

[3] = test system: human liver cells (HC-04); test: Mammalian cell cytotoxicity screen; format: cell-based; conditions: HC04, 24 h, read-out: HCO4 IC50
How it was run: (§3)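 HEK-293 and HC-04 were kept in DMEM with 10% heat-inactivated bovine serum, 2 mM L-glutamine, penicillin/streptomycin and gentamicin (no Medium 199), at 36.5 °C with 5% CO2. Cells (~20,000/well) were grown to confluence, then treated with 0–100 µM test compound for 24 h in duplicate. Alamar Blue (0.5 mM resazurin, 4 h, 37 °C) was read at ex 530/25, em 590/25; viability was relative to untreated cells (100%).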

PRU T. gondii = test: T. gondii growth inhibition in vitro screen, PRU-dTom strain; format: cell-based, Toxoplasma gondii; conditions: for IC50: Toxoplasma gondii, 120 h, read-out: PRU T. gondii IC50; for activity against PRU T. gondii (in words): PRU strain
How it was run: (§4)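 HFF (~20,000/well) were grown to confluence, then infected with dTomato-expressing tachyzoites: RH 2000/well for 24 h, or PRU 8000/well for 48 h, at 37 °C. Medium was replaced and test compound in DMSO added at 0–100 µM in duplicate, with pyrimethamine as positive control. Fluorescence (ex 530/25, em 590/25) was read over 5 days; IC50 was the concentration halving RFU at day 5.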

[4] = Kinetic aqueous solubility by nephelometry; format: physicochemical; conditions: PBS pH 6.5, pH 6.5, aqueous buffer, kinetic from dmso stock
How it was run: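 Kinetic solubility was determined by nephelometry after 30 min at room temperature. A solubility range was reported.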

[5] = test system: RH-dTom tachyzoites in pre-treated HFF cells; test: Host cell; format: cell-based, Toxoplasma gondii
How it was run: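 HFF were grown to confluence in 96-well plates and exposed to 10 µM test compound for 24 h at 37 °C, in triplicate. Cells were washed twice with D10 medium, then infected with RH-dTom tachyzoites. Parasite growth was followed by fluorescence for 5 days post-infection and expressed relative to control.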

human albumin = human albumin (Homo sapiens, UniProt P02768); test: Chromatography-based protein binding; format: in vitro ADME; conditions: estimated by chromatographic method, human albumin column
How it was run: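 Plasma protein binding was estimated chromatographically on a human albumin column. Retention was correlated against a standard series of compounds with known cPPB values.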

[6] = test system: human embryonic kidney cells (HEK-293); test: Mammalian cell cytotoxicity screen; format: cell-based; conditions: HEK293, 24 h, read-out: HEK293 IC50
How it was run: as §3

RH-dTom tachyzoites = test: Extracellular parasite pre-treatment assay; format: cell-based; conditions: Toxoplasma gondii, read-out: parasite growth, % of control
How it was run: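 RH-dTom tachyzoites were isolated from culture and resuspended in D10 medium at 10e6/mL. They were exposed to 10 µM test compound for 4 h, then centrifuged and washed twice. Confluent HFF in 96-well plates were infected with 2000 treated tachyzoites per well. Parasite growth was read by fluorescence at 5 days post-infection and expressed relative to control.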

[7] = test system: murine macrophages (NR-9456); test: Mammalian cell cytotoxicity screen; format: cell-based; conditions: Mus musculus, Macrophage, 24 h, read-out: NR-9456 IC50
How it was run: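 Murine macrophages NR-9456 were maintained with added 1 mM sodium pyruvate and plated at ~20,000/well to confluence. They were exposed to 0–100 µM test compound for 24 h in duplicate. Resazurin (0.5 mM) was added for 4 h at 37 °C with 5% CO2, and fluorescence was read at ex 530/25, em 590/25. Viability was normalised to no-compound wells (100%).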

[8] = Metabolic stability in mouse liver microsomes; format: in vitro ADME
How it was run: as §2

[9] = test system: human osteosarcoma cells (U-20S); test: Mammalian cell cytotoxicity screen; format: cell-based; conditions: U2OS, 24 h, read-out: U2OS IC50
How it was run: as §1

[10] = test system: Salmonella typhimurium (TA100 strain); test: Bacterial reverse mutation assay; format: cell-based; conditions: 0.75 μM (ca. 3x average T. gondii IC50)
RH T. gondii = test: T. gondii growth inhibition in vitro screen, RH-dTom strain; format: cell-based, Toxoplasma gondii; conditions: for activity against RH T. gondii (in words): primary screen
How it was run: as §4

ME49 strain T. gondii = test: In vivo survivorship challenge in murine model; set-up: species or system Toxoplasma gondii
How it was run: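 Female Swiss Webster mice, 2 months old, were infected intraperitoneally with 5000 ME49 tachyzoites. Dosing started simultaneously: test compound 5 mg/kg (n = 10), pyrimethamine 5 mg/kg (n = 20) or solvent (n = 24), IP once daily for 10 days. Vehicle was 5% DMSO, 47.5% propylene glycol, 47.5% Kollisolv. Mice were weighed daily; survival was followed over 40 d by Kaplan-Meier.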

T. gondii = conditions: ref Sanford et al., 2018; cited from earlier work

human albumin, sequence (P02768 25-609): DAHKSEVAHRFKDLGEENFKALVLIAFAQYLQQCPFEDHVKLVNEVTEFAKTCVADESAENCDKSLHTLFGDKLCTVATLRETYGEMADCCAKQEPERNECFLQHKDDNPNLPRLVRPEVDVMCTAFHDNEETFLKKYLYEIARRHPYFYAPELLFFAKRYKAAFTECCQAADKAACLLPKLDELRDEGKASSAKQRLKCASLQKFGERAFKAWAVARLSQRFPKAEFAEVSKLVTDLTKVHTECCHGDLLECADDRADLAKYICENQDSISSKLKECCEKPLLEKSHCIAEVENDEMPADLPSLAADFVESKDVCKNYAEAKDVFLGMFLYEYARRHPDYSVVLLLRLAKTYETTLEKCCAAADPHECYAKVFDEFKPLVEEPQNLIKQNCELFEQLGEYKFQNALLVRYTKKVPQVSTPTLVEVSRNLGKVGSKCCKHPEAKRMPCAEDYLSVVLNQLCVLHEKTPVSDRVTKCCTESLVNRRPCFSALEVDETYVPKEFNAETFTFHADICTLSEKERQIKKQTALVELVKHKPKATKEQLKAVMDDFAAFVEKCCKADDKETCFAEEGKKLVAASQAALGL

Question: With `CC(C)(C)C1=CC(=NNC(=O)c2ccccc2)C=C(C(C)(C)C)C1=O` [KGW15, N'-(3,5-di-tert-butyl-4-oxocyclohexa-2,5-dien-1-ylidene)benzohydrazide] as the molecule, how does the IC50 [1] read?
Answer: Its IC50 is over 100 µM.

Question: For `Cc1ccc(C(=O)NN=C2C=C(C(C)(C)C)C(=O)C(C(C)(C)C)=C2)cc1` [KGW42, N'-(3,5-di-tert-butyl-4-oxocyclohexa-2,5-dien-1-ylidene)-4-methylbenzohydrazide], which IC50 [1] is on record?
Answer: The IC50 was over 100 µM.

Question: With `CC(C)(C)C1=CC(=NNC(=O)c2ccc(O)cc2)C=C(C(C)(C)C)C1=O` [KGW43, N'-(3,5-di-tert-butyl-4-oxocyclohexa-2,5-dien-1-ylidene)-4-hydroxybenzohydrazide] as the molecule, how does the IC50 [1] read?
Answer: Its IC50 is over 100 µM.

Question: For `CC(C)(C)C1=CC(=NNC(=O)c2ccc([N+](=O)[O-])cc2)C=C(C(C)(C)C)C1=O` [KGW44, N'-(3,5-di-tert-butyl-4-oxocyclohexa-2,5-dien-1-ylidene)-4-nitrobenzohydrazide], which “Predicted EH” value [2] is on record?
Answer: The value was 0.45.

Question: What about the half-life at 1 μM [2] of the same molecule?
Answer: The half-life at 1 μM was 1.38 h.

Question: What about the microsomal CLint at 1 μM [2] of the same molecule?
Answer: Its microsomal CLint at 1 μM is 21 µL/min/mg.

Question: And the IC50 [3]?
Answer: The IC50 was over 100 µM.

Question: And the IC50 (PRU T. gondii)?
Answer: The IC50 was 0.99 µM.

Question: What about the solubility kinetic at 30 min [4] of the same molecule?
Answer: The solubility kinetic at 30 min was under 1.6 µg/mL.

Question: What about the “parasite growth, % of control” value ([5]; HFF pre-treated 10 μM 24 h, washed, then infected, 5 days post-infection) of the same molecule?
Answer: The value was “no significant change in growth”.

Question: What about the “cPPB (% Bound)” value (human albumin) of the same molecule?
Answer: The value was 84.3 % Bound.

Question: What about the IC50 [6] of the same molecule?
Answer: The IC50 was over 100 µM.

Question: What about the activity at 10 µM (RH-dTom tachyzoites) of the same molecule?
Answer: The activity at 10 µM was 60.3%.

Question: And the IC50 [1]?
Answer: Its IC50 is over 100 µM.

Question: What about the IC50 [7] of the same molecule?
Answer: Its IC50 is over 100 µM.

Question: And the half-life at 1 μM [8]?
Answer: Its half-life at 1 μM is 0.15 h.

Question: And the microsomal CLint at 1 μM [8]?
Answer: The microsomal CLint at 1 μM was 99 µL/min/mg.

Question: And the IC50 [9]?
Answer: Its IC50 is over 100 µM.

Question: And the “Ames Assay” value [10]?
Answer: Its value is “neither compound was mutagenic; also recorded: Negative”.

Question: For `CC(C)(C)C1=CC(=NNC(=O)c2c[nH]cn2)C=C(C(C)(C)C)C1=O` [KGW45, N'-(3,5-di-tert-butyl-4-oxocyclohexa-2,5-dien-1-ylidene)-1H-imidazole-4-carbohydrazide], which IC50 [1] is on record?
Answer: The IC50 was over 100 µM.

Question: And the “activity against RH T. gondii (in words)” value (RH T. gondii; RH strain)?
Answer: Its value is “significantly weakened”.

Question: With `CC(C)(C)C1=CC(=NNC(=O)c2ccc(C#N)cc2)C=C(C(C)(C)C)C1=O` [KGW54, 4-cyano-N'-(3,5-di-tert-butyl-4-oxocyclohexa-2,5-dien-1-ylidene)benzohydrazide] as the molecule, how does the IC50 (PRU T. gondii) read?
Answer: Its IC50 is 2.2 µM.

Question: And the IC50 [1]?
Answer: Its IC50 is over 100 µM.

Question: And the IC50 (RH T. gondii; read-out: RH T. gondii IC50, RH-dTom tachyzoites in HFF, fluorescence, day 5)?
Answer: The IC50 was 1.2 µM.

Question: Which “Predicted EH” value [2] does the source give for `CC(C)(C)C1=CC(=NNc2ccc([N+](=O)[O-])cc2[N+](=O)[O-])C=C(C(C)(C)C)C1=O` [KGW59, 2,6-di-tert-butyl-4-(2-(2,4-dinitrophenyl)hydrazineylidene)cyclohexa-2,5-dien-1-one] here?
Answer: The value was 0.38.

Question: What about the half-life at 1 μM [2] of the same molecule?
Answer: Its half-life at 1 μM is 1.85 h.

Question: What about the microsomal CLint at 1 μM [2] of the same molecule?
Answer: Its microsomal CLint at 1 μM is 16 µL/min/mg.

Question: What about the IC50 [3] of the same molecule?
Answer: The IC50 was over 100 µM.

Question: And the IC50 (PRU T. gondii)?
Answer: Its IC50 is 1.4 µM.

Question: What about the solubility kinetic at 30 min [4] of the same molecule?
Answer: Its solubility kinetic at 30 min is under 1.6 µg/mL.

Question: What about the activity at 10 µM ([5]; Toxoplasma gondii, HFF, read-out: parasite growth, % of control) of the same molecule?
Answer: Its activity at 10 µM is 30.2%.

Question: What about the “survivorship (in words)” value (ME49 strain T. gondii) of the same molecule?
Answer: Its value is “significantly increased survivorship”.

Question: And the IC50 [6]?
Answer: The IC50 was over 100 µM.

Question: What about the IC50 [1] of the same molecule?
Answer: Its IC50 is over 100 µM.

Question: What about the IC50 [7] of the same molecule?
Answer: Its IC50 is over 100 µM.

Question: What about the “Predicted EH” value [8] of the same molecule?
Answer: The value was 0.50.

Question: What about the half-life at 1 μM [8] of the same molecule?
Answer: Its half-life at 1 μM is 0.617 h.

Question: And the microsomal CLint at 1 μM [8]?
Answer: Its microsomal CLint at 1 μM is 46 µL/min/mg.

Question: And the IC50 [9]?
Answer: Its IC50 is over 100 µM.

Question: And the “Ames Assay” value [10]?
Answer: The value was “neither compound was mutagenic; also recorded: Negative”.

Question: For `CCOc1ccc(C(=O)NN=C2C=C(C(C)(C)C)C(=O)C(C(C)(C)C)=C2)cc1` [KGW64, N'-(3,5-di-tert-butyl-4-oxocyclohexa-2,5-dien-1-ylidene)-4-ethoxybenzohydrazide], which “activity against PRU T. gondii (in words)” value (PRU T. gondii) is on record?
Answer: Its value is “only weakly active”.

Question: For `CC(C)(C)C1=CC(=NNC(=O)c2cccnc2)C=C(C(C)(C)C)C1=O` [KGW65, N'-(3,5-di-tert-butyl-4-oxocyclohexa-2,5-dien-1-ylidene)nicotinohydrazide], which “activity against PRU T. gondii (in words)” value (PRU T. gondii) is on record?
Answer: The value was “completely inactive”.

Question: For `CC(C)(C)C1=CC(=NNC(=O)C2CCCCC2)C=C(C(C)(C)C)C1=O` [KGW66, N'-(3,5-di-tert-butyl-4-oxocyclohexa-2,5-dien-1-ylidene)cyclohexanecarbohydrazide], which “activity against RH T. gondii (in words)” value (RH T. gondii; RH strain) is on record?
Answer: The value was “abolished activity”.

Question: Which IC50 [1] does the source give for `Cc1ccc(C(=O)ON=C2C=C(C(C)(C)C)C(=O)C(C(C)(C)C)=C2)cc1` [KGW72, 2,6-di-tert-butyl-4-(((4-methylbenzoyl)oxy)imino)cyclohexa-2,5-dien-1-one] here?
Answer: Its IC50 is over 100 µM.

Question: What about the “reduction of potency relative to KG8” value (RH T. gondii; RH strain) of the same molecule?
Answer: The value was 6 fold.

Question: With `CC1(C)CC(=NNC(=O)c2ccncc2)CC(C)(C)C1=O` [KGW73, N'-(3,3,5,5-tetramethyl-4-oxocyclohexylidene)isonicotinohydrazide] as the molecule, how does the IC50 [1] read?
Answer: The IC50 was over 100 µM.

Question: And the “activity against RH T. gondii (in words)” value (RH T. gondii; RH strain)?
Answer: Its value is “inactive”.

Question: With `NNC(=O)c1ccncc1` [isoniazid] as the molecule, how does the “activity against T. gondii in vitro (in words)” value (T. gondii) read?
Answer: Its value is “inactive”.
